# Measurements as given in article PMC10085907 (Clinical Pharmacokinetics, 2023).
# What was measured:
# [1] = cited from earlier work
# [2] = cited from earlier work; remark: listed apart in the source
# [3] = at the therapeutic dose; cited from earlier work
# CYP2C19 [4] = target: T1, CYP2C19 (Homo sapiens, UniProt P33261); conditions: read-out: CYP2C19 half-maximum inhibitory concentration (IC50); in vitro; cited from earlier work
# CYP2C19 [5] = target: T1, CYP2C19; type: in vivo; conditions: healthy CYP2C19 extensive metabolizers; 7 days of dosing
# CYP3A4 = conditions: read-out: CYP3A4 inhibition IC50; in vitro; cited from earlier work
# [6] = proguanil alone, previous study; cited from earlier work
# [7] = type: in vivo, human; conditions: atovaquone/proguanil 250/100 mg alone; N = 16; mean ± SD
# Outline: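 Healthy CYP2C19 *1/*1 subjects (PCR-genotyped) in a crossover design; acid reducer given orally once daily for 6 days at the approved maximum dose, then co-dosed with oral atovaquone/proguanil. Plasma sampled to 48 h, urine in 0–8, 8–24 and 24–48 h intervals, both assayed by HPLC-MS/MS. Non-compartmental analysis: t½ = ln2/λz, CL/F = dose/AUCinf, fe = 48-h urinary proguanil/dose.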
# T1 sequence (P33261 whole entry): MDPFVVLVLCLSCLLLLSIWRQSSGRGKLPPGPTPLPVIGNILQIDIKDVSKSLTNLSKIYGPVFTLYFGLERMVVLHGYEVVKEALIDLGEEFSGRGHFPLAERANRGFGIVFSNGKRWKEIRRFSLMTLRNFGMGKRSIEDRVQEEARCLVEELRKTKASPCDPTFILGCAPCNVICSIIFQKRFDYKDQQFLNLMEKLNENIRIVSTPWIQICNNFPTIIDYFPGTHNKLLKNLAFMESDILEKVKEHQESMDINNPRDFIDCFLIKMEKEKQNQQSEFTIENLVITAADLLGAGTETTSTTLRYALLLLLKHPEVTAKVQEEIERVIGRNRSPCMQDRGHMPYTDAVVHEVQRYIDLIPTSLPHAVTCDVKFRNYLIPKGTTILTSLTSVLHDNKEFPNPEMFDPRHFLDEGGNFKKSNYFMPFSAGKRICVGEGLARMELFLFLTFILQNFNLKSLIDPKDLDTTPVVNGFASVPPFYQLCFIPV
compound,measurement,setting,value
"[H]/N=C(\N/C(=N/[H])Nc1ccc(Cl)cc1)NC(C)C [Proguanil, proguanil]",Fraction of the dose renally excreted,[1],40–60%
same,Biopharmaceutical Classification System (BCS) class,[2],class III
"CNCc1cc(-c2ccccc2F)n(S(=O)(=O)c2cccnc2)c1 [Vonoprazan, vonoprazan]",Unbound maximum plasma concentration (Cmax),[3],approximately 0.01 µM
same,IC50,CYP2C19 [4],13 µM
"Cc1nc2c(O[C@H]3CCOc4cc(F)cc(F)c43)cc(C(=O)N(C)C)cc2[nH]1 [Tegoprazan, tegoprazan]",Unbound Cmax,[3],approximately 1.3 µM
same,Effect on CYP2C19 activity (conclusion from proguanil PK),CYP2C19 [5],neither an inhibitor nor an inducer of CYP2C19
Cc1c(OCC(F)(F)F)ccnc1C[S+]([O-])c1nc2ccccc2[nH]1 (stereo not drawn) [lansoprazole],Biopharmaceutical Classification System (BCS) class,[2],class II
COc1ccc2[nH]c([S+]([O-])Cc3ncc(C)c(OC)c3C)nc2c1 (stereo not drawn) [omeprazole],Biopharmaceutical Classification System (BCS) class,[2],class II
"O=C1C(O)=C([C@H]2CC[C@H](c3ccc(Cl)cc3)CC2)C(=O)c2ccccc21 [Atovaquone, atovaquone]",Excreted unchanged in the feces,[1],≥ 94%
"CC1(C)N=C(N)N=C(N)N1c1ccc(Cl)cc1 [Cycloguanil, cycloguanil]",Metabolic ratio (cycloguanil-to-proguanil ratio),[6],0.84
same,Metabolic ratio (AUCinf of cycloguanil to AUCinf of proguanil),[7],0.35
